Assay outcomes: PubChem BioAssay, several laboratories
Sampled rows, rich in hits. Any-hit rate of the full collection: about 1.9%.
Efflux pump inh: antifungal efflux pump inhibition, Nile Red retention; S. cerevisiae Candida pump triplex; inhibition, % at 10 µM; 0.44% of 330,000 active; AID 485275;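 active = plate passing quality check with inhibition over a set limit, or well fluorescence over plate mean plus 4 SD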;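 note: Nile Red retained in pooled yeast measured as flow cytometry median fluorescence; 0% = buffer negative control and 100% = Enniatin B positive control; higher means more Nile Red kept so more efflux inhibition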
ASAP1 GAP inh: blocks human ASAP1-stimulated Arf1 GTP hydrolysis; Q9ULH1; GDP FP detection; inhibition, % at 16.5 µM; 0.19% of 360,000 active; in the data active = inhibition above about 25%;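 note: 0% = vehicle with enzyme and substrate and 100% = no enzyme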
Target sequence (Q9ULH1 325-724 limits assumed): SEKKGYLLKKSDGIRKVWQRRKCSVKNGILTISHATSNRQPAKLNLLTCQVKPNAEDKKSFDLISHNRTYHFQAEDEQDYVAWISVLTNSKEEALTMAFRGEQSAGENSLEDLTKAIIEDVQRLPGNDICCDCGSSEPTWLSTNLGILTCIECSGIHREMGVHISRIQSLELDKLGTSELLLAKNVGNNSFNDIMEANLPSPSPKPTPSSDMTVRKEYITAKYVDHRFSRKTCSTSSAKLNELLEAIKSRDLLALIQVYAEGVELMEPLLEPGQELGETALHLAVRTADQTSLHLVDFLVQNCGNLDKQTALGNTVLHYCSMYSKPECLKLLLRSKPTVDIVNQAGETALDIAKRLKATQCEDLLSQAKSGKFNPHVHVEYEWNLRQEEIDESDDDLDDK
FGF22 binding: FGF22 (human) thermal shift binding | Q9HCT0 | recombinant FGF22 thermal shift, SYPRO orange fluorescence; percent of sucrose octasulfate shift, DMSO zero | activity (Tm shift, normalised), % at 9.99 µM | 1.5% of 340,000 active;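 active = mean Tm shift, scaled 0 neutral to 100 positive control, at about 1.3% or above, every replicate too, limit read from the data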
Target sequence (Q9HCT0 whole entry, looked up): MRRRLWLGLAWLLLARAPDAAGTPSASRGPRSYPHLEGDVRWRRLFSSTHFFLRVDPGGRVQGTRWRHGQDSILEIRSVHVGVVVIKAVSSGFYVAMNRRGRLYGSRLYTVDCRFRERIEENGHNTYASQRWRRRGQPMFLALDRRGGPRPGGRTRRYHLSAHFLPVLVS
Rtt109 HAT inh: blocks Candida albicans Rtt109/Vps75 acetyltransferase activity. purified Rtt109/Vps75, ThioGlo CoA-SH fluorescence, 4 h. inhibition, % at 34.9 µM. 0.16% of 330,000 active. Q5AAJ8;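 active = inhibition of at least 50% in every replicate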
ARFGAP1 inh: inhibits rat ARF GTPase activating protein 1 | Q62848 | AID 651572 | Arfgap1-stimulated ARF1 GTP hydrolysis, GDP FP detection | 0.26% of 360,000 active | inhibition, % at 16.5 µM;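 active = inhibition above a per-plate limit, mean inhibition of low control wells plus 3 SD, cut at about 25% in these data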;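 note: 0% = DMSO wells with enzyme and 100% = wells lacking Arfgap1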
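Assay system: Rat Arfgap1 GAP domain (His6, aa 1-136), purified enzyme | Buffer or medium: HEPES 25 mM pH 7.5, NaCl 150 mM, MgCl2, DTT | Schedule: GTP hydrolysis reaction 2 h at 25 °C | Signal: FP of antibody-bound GDP Alexa 633 tracer, ex 620/em 688 nm | Measure: Percent inhibition of Arfgap1-stimulated GTP hydrolysis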
* marks the source's active call; other numbers are inactive results; · = not tested or not shown.

SMILES	Efflux pump inh	ASAP1 GAP inh	FGF22 binding	Rtt109 HAT inh	ARFGAP1 inh
CCN(C(=O)COC(=O)c1cc(-c2ccc(C)o2)nc2ccccc12)C1CCS(=O)(=O)C1 (configuration not stated)	0.0	1.0	0.1	-47.7	7.4
CC1=C(c2ccccc2)[N+](=O)C2(CCCCC2)N1[O-]	-0.1	-0.5	43.0*	·	8.3
COc1ccc(C(=O)NC(C(=O)NCC(=O)Nc2c(C)cccc2C)C(C)C)cc1 (configuration not stated)	0.0	15.4	43.5*	-6.8	13.4
N#Cc1ccc(CO/N=C/c2ccccc2)cc1	0.0	1.8	44.4*	1.9	-4.2
c1ccc(Cn2c(NCc3ccccn3)nc3ccccc32)cc1	0.1	0.8	43.5*	2.1	-1.4
CC[N+](C)(C)CCN(Cc1ccc(Cl)cc1)c1ccccn1	0.0	-1.5	·	-3.1	-2.2
C[C@H]1CN([C@@H](C)CO)C(=O)c2cccc(NS(=O)(=O)c3cccs3)c2O[C@@H]1CN(C)C(=O)Nc1ccc(C(F)(F)F)cc1	·	·	0.2	·	·
Cc1ccc(C(=O)C2=C(O)C(=O)N(c3ncccn3)C2c2ccc(Br)cc2)o1 (configuration not stated)	0.0	·	·	·	·
C/C=C/c1ccc2c(c1)O[C@H](CN(C)Cc1ccncc1)[C@@H](C)CN([C@H](C)CO)S2(=O)=O	·	·	0.0	·	·
CC1=C(C(=O)OC(C)C)C(c2cn(-c3ccccc3)nc2-c2cccs2)NC(=O)N1 (configuration not stated)	0.1	-16.8	44.0*	21.0	3.4
COc1ccccc1/C=N/NC(=O)CN(C1=NS(=O)(=O)c2ccccc21)c1ccccc1	0.1	7.7	·	6.1	39.7*
Cc1ccc(C(=O)OCC(=O)NCCNC(=O)COC(=O)c2ccc(C)o2)o1	0.0	-4.5	-0.2	2.0	-6.0
O=C(CSc1ncccn1)NC(=O)Cc1ccccc1	-0.2	15.1	-0.1	4.2	4.8
COc1cccc(/C=N/NC(=O)CN2C(=O)NC3NC(=O)NC32)c1 (configuration not stated)	-0.1	3.0	·	9.3	4.4
O=S(=O)(O)c1cc(O)ccc1O	0.1	4.2	-0.4	-3.3	-9.2
O=[N+]([O-])c1ncn(C23CC4CC(CC(C4)C2)C3)n1	0.0	-3.0	0.1	6.9	-0.2
O=C(Nc1ccccc1)OCCNC(=O)c1cccc(Cl)c1	0.2	11.7	·	3.1	5.3
CCOc1cc(C(=S)N2CCOCC2)ccc1OS(=O)(=O)c1ccccc1	-0.1	6.1	·	-2.9	3.2
COc1cc(C)c(Cl)cc1S(=O)(=O)n1cnc2ccccc21	0.1	-8.8	0.1	12.9	-3.9
Cc1nn(-c2ccccn2)c2c1C(=O)CC(C)(C)C2N=[N+]=[N-] (configuration not stated)	·	1.6	42.9*	4.1	14.6
F[B-](F)(F)COCc1ccccc1C#Cc1ccccc1	·	3.1	1.2	·	-2.4
O=C(CSc1nnc2ccccn12)NNC(=O)c1cccc(Cl)c1	0.3	2.3	-0.1	57.6*	-8.2
Nc1c(C(=O)c2ccccc2)oc2ccc(Br)cc12	0.0	-21.1	·	2.7	4.1
CC(C)N1CCC(N2CCN(C3CCCCCC3)CC2CCO)CC1 (configuration not stated)	0.2	0.8	43.1*	·	2.2
CCOc1cc(CNc2nn[nH]n2)ccc1OCC(=O)NC(C)(C)C	-0.1	-15.8	43.6*	-3.9	-2.7
SMILES	Efflux pump inh	ASAP1 GAP inh	FGF22 binding	Rtt109 HAT inh	ARFGAP1 inh
COc1cccc(NC(=S)/C(=C(\[O-])c2ccc([N+](=O)[O-])cc2)[n+]2ccccc2)c1	0.1	14.8	43.4*	-2.3	1.4
CC(C)CSc1n[nH]c(=S)s1	0.2	-16.3	43.1*	0.4	2.1
Cc1ccc(CNS(=O)(=O)c2ccccc2[N+](=O)[O-])cc1	-0.1	1.1	43.5*	12.4	-10.0
COc1ccc(/C=N/NC(=O)c2c(C)nnn2-c2nonc2N)cc1OC	0.1	2.9	43.3*	-4.9	-6.2
CCC(=O)N1CCCCN2[C@@H](CO)[C@@H](c3ccc(C#Cc4ccccc4F)cc3)[C@@H]2C1	·	·	0.8	·	·
CN(Cc1ccccc1)c1ncnc2ccc(Br)cc12	0.1	·	·	2.7	·
O=C(C[C@H]1C[C@H]2c3cc(NC(=O)C4CCOCC4)ccc3O[C@H]2[C@H](CO)O1)NCc1cc(F)ccc1F	·	·	-0.3	·	·
CSc1ccc(CN2CCN(Cc3ccccc3)C(CCO)C2)cc1 (configuration not stated)	-0.2	-0.1	43.0*	-5.9	-10.4
CCC(C)c1ccccc1NC(=O)c1cc2cccc([N+](=O)[O-])c2[nH]1 (configuration not stated)	0.0	-4.6	0.2	·	11.1
CN(C)c1ccc(/C=N/NC(=O)CCc2c[nH]c3ccccc23)cc1	0.0	-7.5	43.9*	-4.0	15.8
O=C(/C=C/c1ccccc1)NCC(=O)N/N=C/c1ccccc1[N+](=O)[O-]	0.1	5.8	43.5*	·	6.9
Cc1cccc(NC(=O)COn2nnc3ccc(S(C)(=O)=O)cc32)c1	0.0	-2.8	43.0*	-5.4	0.2
Cc1cc(NC(=O)CN2C(=O)NC(C)(c3ccc(OC(F)F)cc3)C2=O)no1 (configuration not stated)	0.2	1.5	·	-4.8	5.6
C[C@@H]1CN([C@@H](C)CO)C(=O)Cc2cc(NC(=O)Nc3cccc4ccccc34)ccc2O[C@H]1CN(C)Cc1ccncc1	·	·	2.4*	·	·
CCCCNS(=O)(=O)c1ccc(NC(=O)C2CCCO2)cc1 (configuration not stated)	0.0	-3.5	·	2.9	-6.2
CCOC(=O)CC(NC(=O)c1cccc2c1C(=O)N(Cc1cccnc1)C2)c1ccc(OCC)c(OC)c1 (configuration not stated)	0.1	4.7	43.1*	7.5	1.8
Cc1ccc(C(=O)Nc2cc(Cl)ccc2Oc2ccccc2)cc1[N+](=O)[O-]	0.0	1.3	·	5.4	-8.8
O=C(C=CC(=O)OC1CCCCC1)OC1CCCCC1	·	-3.3	0.4	0.2	10.6
CCOC(=O)Cc1cc(=O)[nH]n(-c2ccccc2)c1=O	·	0.4	43.6*	1.3	4.0
Cc1ccccc1OCC(=O)Nc1nc2ccccc2[nH]1	0.1	1.3	43.0*	-9.8	-5.2
CC(C)C(C(=O)NCc1ccco1)N(CC1CCCO1)C(=O)CNS(=O)(=O)c1ccccc1 (configuration not stated)	-0.1	13.5	43.3*	1.1	3.5
O=C1OCC2=C1C(c1ccc(F)cc1)c1cc3c(cc1N2)OCO3 (configuration not stated)	·	8.5	43.5*	-2.6	6.6
COc1ccc(OC)c(C2CC(=O)N3CN(c4ccc(C)c(Cl)c4)CSC3=C2C#N)c1 (configuration not stated)	-0.1	20.2	-0.1	91.1*	7.9
O=S(=O)(c1ccc(Cl)c(NC(=S)Nc2cccc(O)c2)c1)N1CCOCC1	0.0	-11.6	1.7*	5.8	6.4
